Test results taken from ChEMBL document CHEMBL2169849, “Identification of antischistosomal leads by evaluating bridged 1,2,4,5-tetraoxanes, alphaperoxides, and tricyclic monoperoxides” (J Med Chem, 2012).

Key:
Schistosoma mansoni [1] = experiment: Antischistosomal activity against Schistosoma mansoni NTS incubated for 72 hrs; type: functional, organism-based
Procedure, shortened: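 NTS from mechanically transformed cercariae (Liberian strain), 100 per well in Medium 199 + 5% iFCS, penicillin/streptomycin, preincubated 12–24 h at 37°C, 5% CO2. Exposed to 0.37–90 μg/ml (threefold steps) for 72 h. Scored microscopically on a viability scale (death, motility, morphology). DMSO control; duplicates, at least three experiments; IC50 from viability scores.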

Schistosoma mansoni [2] = experiment: Antischistosomal activity against adult Schistosoma mansoni schistosomes incubated for 72 hrs; type: functional, organism-based
Schistosoma mansoni [3] = experiment: Antischistosomal activity against adult Schistosoma mansoni infected NMRI mouse adult infection model assessed as reduction in total worm burden at 400 mg/kg administered as single dose starting from 49 days post infection; type: functional; parameters: scale not given: the % may be the effect or the level left
Procedure, shortened: (§1)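 Mice infected subcutaneously with ~100 S. mansoni cercariae (Liberian strain). At day 49 post infection, groups of 4 NMRI mice received a single oral 400 mg/kg dose; 8–10 untreated controls. Total and female worm burden reductions calculated against untreated controls.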

Schistosoma mansoni [4] = experiment: Antischistosomal activity against adult Schistosoma mansoni infected NMRI mouse adult infection model assessed as reduction in female worm burden at 400 mg/kg administered as single dose starting from 49 days post infection; type: functional; parameters: scale not given: the % may be the effect or the level left; procedure, shortened: as §1
[5] = Selectivity index, ratio of IC50 for rat L6 cells to IC50 for adult Schistosoma mansoni schistosomes
Procedure, shortened: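 Ratio of L6 IC50 to adult S. mansoni IC50, both from the assays above.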

L6 = experiment: Cytotoxicity against rat L6 cells incubated for […] hrs by Alamar blue assay; type: cell-based
Schistosoma mansoni [6] = experiment: Antischistosomal activity against adult Schistosoma mansoni schistosomes incubated for 72 hrs in presence of 120 uM Fe(3)-hemin; type: functional, organism-based
Procedure, shortened: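 Adult worm motility assay in RPMI 1640 + 5% iFCS at 1.1–30 μg/ml. Fe(III)-hemin held at 120 μM final throughout exposure; hemin stock 1.5 mM in dilute NaOH/PBS pH 7.4. Motility scored, IC50 determined at 72 h. At least three experiments.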

Schistosoma mansoni [7] = experiment: Antischistosomal activity against adult Schistosoma mansoni infected NMRI mouse juvenile infection model assessed as reduction in female worm burden at 400 mg/kg administered as single dose starting from 21 days post infection; type: functional; parameters: scale not given: the % may be the effect or the level left
Procedure, shortened: (§2)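 Juvenile model: NMRI mice infected with ~100 cercariae were given a single oral 400 mg/kg dose on day 21 post infection. Dissected four weeks after treatment, worms sexed and counted. Total and female burden reductions calculated against untreated controls.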

Schistosoma mansoni [8] = experiment: Antischistosomal activity against adult Schistosoma mansoni infected NMRI mouse juvenile infection model assessed as reduction in total worm burden at 400 mg/kg administered as single dose starting from 21 days post infection; type: functional; parameters: scale not given: the % may be the effect or the level left; procedure, shortened: as §2
HeLa = experiment: Cytotoxicity against human HeLa cells incubated for 48 hrs by resazurin dye reduction assay; type: cell-based
MRC5 = experiment: Cytotoxicity against human MRC5 cells incubated for 48 hrs by resazurin dye reduction assay; type: cell-based; conditions: MRC5, 48 h
[9] = Selectivity index, ratio of IC50 for human MRC5 cells to IC50 for human HeLa cells; type: cell-based; conditions: MRC5 cells versus HeLa cells, read-out: Ratio IC50

Row | SMILES | IC50 (Schistosoma mansoni [1]) | IC50 (Schistosoma mansoni [2]) | also measured
1 | C[C@]12OO[C@](C)(OO1)C2CCC(=O)N1CCCCCC1 (stereo not given in full) | 5.5 µM | 50.1 µM | 
2 | C[C@]12OO[C@](C)(OO1)C2CCC(=O)NCCc1ccccc1 (stereo not given in full) | 6.1 µM | 65.6 µM | 
3 | C[C@]12OO[C@](C)(OO1)C2CCC(=O)N1CCCCC1 (stereo not given in full) | 6.6 µM | > 111 µM | 
4 | CC(c1ccc2ccccc2c1)C1[C@]2(C)OO[C@@]1(C)OO2 (stereo not given in full) | 7.1 µM | 35.5 µM | 
5 | C[C@]12OO[C@](C)(OO1)C2CCC(=O)NC1CCCCC1 (stereo not given in full) | 8.9 µM | 66.6 µM | 
6 | C[C@]12OO[C@](C)(OO1)C2CCC(=O)N1CCOCC1 (stereo not given in full) | 10.7 µM | 36.9 µM | 
7 | C[C@]12OO[C@](C)(OO1)C2CCC(=O)NCc1ccccc1 (stereo not given in full) | 10.9 µM | > 102 µM | 
8 | CCOC(=O)CNC(=O)CCC1[C@]2(C)OO[C@@]1(C)OO2 (stereo not given in full) | 11.7 µM | > 104 µM | 
9 | C[C@]12OO[C@](C)(OO1)C2CCC(=O)N1CCCC1 (stereo not given in full) | 13.9 µM | > 117 µM | 
10 | CC(C)NC(=O)CCC1[C@]2(C)OO[C@@]1(C)OO2 (stereo not given in full) | 25.6 µM |  | 
11 | CC12CCC3[C@@](C)(OO[C@]3(c3ccc(Br)cc3)O1)O2 | 1.7 µM | 8.7 µM | Activity (Schistosoma mansoni [3]): 31.3%; Activity (Schistosoma mansoni [4]): 36.4%; Ratio IC50 [5]: 0.9; IC50 (L6): 8.2 µM
12 | CCOC(=O)CCC12CCC3(C)O[C@]1(C)OO[C@]2(C)O3 | 3.5 µM | > 105 µM | IC50 (Schistosoma mansoni [6]): 92.2 µM
13 | Cc1ccc(CC23CCC4(C)O[C@]2(C)OO[C@]3(C)O4)cc1 | 4.5 µM | > 103 µM | Activity (Schistosoma mansoni [3]): 0%; Activity (Schistosoma mansoni [4]): 0%; Ratio IC50 [5]: >7.7; IC50 (Schistosoma mansoni [6]): 13.4 µM; IC50 (L6): > 103 µM
14 | C#CCC12CCC3(C)O[C@]1(C)OO[C@]2(C)O3 | 8.1 µM | 82.4 µM | 
15 | CC12CCC3(Cc4ccc([N+](=O)[O-])cc4)[C@@](C)(OO[C@]3(C)O1)O2 | 9 µM | 12.2 µM | Activity (Schistosoma mansoni [3]): 4.7%; Activity (Schistosoma mansoni [4]): 9.6%; Ratio IC50 [5]: >7.6; IC50 (L6): > 93 µM
16 | CC12CCC3[C@@](C)(OO[C@]3(C)O1)O2 | 9 µM | 19.2 µM | 
17 | CC12CCC3[C@@](C)(OO[C@]3(c3ccccc3)O1)O2 | 9.3 µM | 7.7 µM | Activity (Schistosoma mansoni [3]): 6.5%; Activity (Schistosoma mansoni [4]): 15.2%; Ratio IC50 [5]: 1.3; IC50 (L6): 10.3 µM
18 | CC12CCC3(Cc4ccccc4)[C@@](C)(OO[C@]3(C)O1)O2 | 13.4 µM | > 109 µM | 
19 | COc1ccc([C@]23OO[C@@]4(C)OC(C)(CCC42)O3)cc1 | 14.4 µM | 11.7 µM | Activity (Schistosoma mansoni [7]): 27.3%; Activity (Schistosoma mansoni [8]): 18.9%; Activity (Schistosoma mansoni [3]): 82.8%; Activity (Schistosoma mansoni [4]): 82.9%; Ratio IC50 [5]: 4.9; IC50 (L6): 58.3 µM; IC50 (HeLa): 6 µM; IC50 (MRC5): 12.4 µM; selectivity ratio [9]: 2
20 | C=CCC12CCC3(C)O[C@]1(C)OO[C@]2(C)O3 | 15.6 µM |  | 
21 | CC12CCC3[C@@](C)(OO[C@]3(c3ccc(Cl)cc3)O1)O2 | 16 µM |  | 
22 | CCCCC12CCC3(C)O[C@]1(C)OO[C@]2(C)O3 | 22.3 µM |  | 
23 | CC12CCC3(CC4CO4)[C@@](C)(OO[C@]3(C)O1)O2 (stereo not given in full) | 22.5 µM |  | 
24 | Cc1ccc([C@]23OO[C@@]4(C)OC(C)(CCC42)O3)cc1 | 45.3 µM |  | 
25 | CC12CCC3(C)[C@@](C)(OO[C@]3(C)O1)O2 | 180 µM |  | 
26 | CC12CCC3(CCC(=O)NC45CC6CC(CC(C6)C4)C5)[C@@](C)(OO[C@]3(C)O1)O2 | 213 µM |  | 
27 | CC12CCC3(CCC(=O)N4CCOCC4)[C@@](C)(OO[C@]3(C)O1)O2 | > 287 µM |  | 
28 | CC12CCC3(CCC(=O)O)[C@@](C)(OO[C@]3(C)O1)O2 | > 348 µM |  | 

Row | SMILES | IC50 (Schistosoma mansoni [1]) | IC50 (Schistosoma mansoni [2]) | also measured
29 | CC12CCC3(CCC#N)[C@@](C)(OO[C@]3(C)O1)O2 | > 376 µM |  | 
30 | C1COC(OOC23CC4CC(CC(C4)C2)C3)C1 (stereo not given) | > 126 µM |  | 
31 | CCOC(=O)CCC(OOC(C)(C)C)(C(C)=O)C(C)=O | > 104 µM |  | 
32 | CC(=O)C(C)(OOC(C)(C)C)C(C)=O | > 795 µM |  | 
33 | CCOC(=O)C(Cc1ccccc1)(OOC(C)(C)C)C(C)=O (stereo not given) | 15.1 µM |  | 
34 | CCCCC(OOC(C)(C)C)(C(C)=O)C(=O)OCC (stereo not given) | 26.5 µM |  | 
35 | CCOC(=O)C(CCC#N)(OOC(C)(C)C)C(C)=O (stereo not given) | > 111 µM |  | 
36 | CCOC(=O)C(Cc1ccccc1)(OOC(C)(C)C)C(=O)OCC | 14.6 µM | 59.1 µM | 
37 | CCOC(=O)C(C#N)(Cc1ccc(Cl)cc1)OOC(C)(C)C (stereo not given) | 9 µM | > 127 µM | 
38 | CCOC(=O)C(C#N)(CC(C)=O)OOC(C)(C)C (stereo not given) | 37.8 µM |  | 
39 | C=CCC(C#N)(OOC(C)(C)C)C(=O)OCC (stereo not given) | 43.2 µM |  | 
40 | CCOC(=O)C(C#N)(Cc1ccccc1)OOC(C)(C)C (stereo not given) | 67.7 µM |  | 
41 | CC(C)(C)OOC(C#N)(C#N)Cc1ccc(Cl)cc1 | 3.9 µM | 19.3 µM | IC50 (Schistosoma mansoni [6]): 17.9 µM
42 | CC(C)(C)OOC(C#N)(C#N)Cc1ccccc1 | 5 µM | 14.7 µM | Activity (Schistosoma mansoni [3]): 0%; Activity (Schistosoma mansoni [4]): 0%; Ratio IC50 [5]: 6.4; IC50 (L6): 99 µM
43 | COc1ccc(CC(C#N)(C#N)OOC(C)(C)C)cc1 | 8 µM | 40.6 µM | 
44 | CC(C)(C)OOC(C#N)(C#N)C1CCCC1 | 10.7 µM | 123 µM | 
45 | CCOC(=O)CC(C)C(C#N)(C#N)OOC(C)(C)C (stereo not given) | 157 µM |  | 
46 | CC(C)C(C#N)(C#N)OOC(C)(C)C | 293 µM |  | 
47 | C[C@]12OO[C@](C)(OO1)C2C12CC3CC(CC(C3)C1)C2 (stereo not given in full) | 0.1 µM | 0.3 µM | Activity (Schistosoma mansoni [7]): 50%; Activity (Schistosoma mansoni [8]): 43.1%; Activity (Schistosoma mansoni [3]): 75.4%; Activity (Schistosoma mansoni [4]): 77.8%; Ratio IC50 [5]: 5.7; IC50 (L6): 1.7 µM; IC50 (HeLa): 0.4 µM; IC50 (MRC5): 1.2 µM; selectivity ratio [9]: 2
48 | CC(c1ccc(Cl)cc1)C1[C@]2(C)OO[C@@]1(C)OO2 (stereo not given in full) | 0.4 µM | 35.5 µM | IC50 (Schistosoma mansoni [6]): 25.3 µM
49 | Cc1ccc(C(C)C2[C@]3(C)OO[C@@]2(C)OO3)cc1 (stereo not given in full) | 0.6 µM | 30.9 µM | IC50 (Schistosoma mansoni [6]): 41.2 µM
50 | C[C@]12OO[C@](C)(OO1)C2CCC(=O)NC12CC3CC(CC(C3)C1)C2 (stereo not given in full) | 0.8 µM | 33.3 µM | IC50 (Schistosoma mansoni [6]): 39.3 µM
51 | CC(c1ccc(Br)cc1)C1[C@]2(C)OO[C@@]1(C)OO2 (stereo not given in full) | 1 µM | 33.6 µM | IC50 (Schistosoma mansoni [6]): 47.7 µM
52 | CC(c1ccccc1)C1[C@]2(C)OO[C@@]1(C)OO2 (stereo not given in full) | 1.1 µM | 18.8 µM | Activity (Schistosoma mansoni [3]): 5%; Activity (Schistosoma mansoni [4]): 4.6%; Ratio IC50 [5]: 0.1; IC50 (Schistosoma mansoni [6]): 12.9 µM; IC50 (L6): 2.2 µM
53 | Cc1ccc(CC2[C@]3(C)OO[C@@]2(C)OO3)cc1 (stereo not given in full) | 1.2 µM | 40 µM | IC50 (Schistosoma mansoni [6]): > 127 µM
54 | C[C@H]1[C@H](OC(=O)CCC(=O)O)O[C@@H]2O[C@@]3(C)CC[C@H]4[C@H](C)CC[C@@H]1[C@@]24OO3 [ARTESUNATE] | 4.97 µM | 38.7 µM | Ratio IC50 [5]: 0.04; IC50 (Schistosoma mansoni [6]): 38.7 µM; IC50 (L6): 1.5 µM; IC50 (HeLa): 3.2 µM; IC50 (MRC5): 6.8 µM; selectivity ratio [9]: 2
55 | O=C(C1CCCCC1)N1CC(=O)N2CCc3ccccc3C2C1 (stereo not given) [PRAZIQUANTEL] | 2.2 µM |  | IC50 (L6): > 96 µM
